# NALP3 yeast inh: inhibitors of NALP3 inflammasome in yeast | hit rate 0.39% among 330,000 | inhibition, % at 10 µM | Yeast reconstituted NLRP3/ASC/caspase-1, beta-gal luminescence, 24 h | AID 2825;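 active = inhibition of 50% or more; inactive = inhibition below 50%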;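 note: plate controls were induced DMSO wells for no effect and uninduced yeast grown without galactose for full effect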
# NALP1 inh: blocks the NALP1 inflammasome reconstituted in yeast; hit rate 0.61% among 280,000; S. cerevisiae NALP1/ASC/caspase-1 growth, X-gal OD620, 72 h; inhibition, % at 10 µM; AID 2071; in the data active = inhibition mostly above about 24%, no sharp cut-off; inactive = mostly below about 32%
# DSG3 Ab inh: human desmoglein-3 autoantibody binding inhibition; DSG3-coupled beads, scFv-anti-DSG3-GFP binding, flow cytometry; active compounds read low; binding (percent of control), % at 10 µM; hit rate 0.48% among 310,000;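 active = binding more than 3 SD below its plate's average and above zero; inconclusive = below that plate limit but binding exactly zero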;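 note: hits lower antibody fragment binding to DSG3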
# PolyA inh: yeast polyadenylation inhibition; S. cerevisiae SKY197-pL101 polyadenylation reporter, beta-gal luminescence; efflux-impaired pdr1/pdr3 knockout yeast; score 100 = 6 SD above DMSO; activity score, % at 12 µM; hit rate 0.02% among 300,000;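 active = lowest replicate activity score at least 50, where 100 means six control SD above control mean; inconclusive = lowest score under 50 but half or more replicates reach 50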;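 note: yeast exposed to compound for 9 h at 30 °C; higher score means more reporter readthrough which indicates perturbed polyadenylation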
# ALR H2O2 inh: blocks human ALR sulfhydryl oxidase activity | hit rate 3.8% among 290,000 | inhibition, % (concentration not given with the values) | P55789 | purified ALR, DTT oxidation, H2O2 HRP-luminol luminescence | AID 485317;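 active = mean replicate inhibition above about 79%, with every replicate also reaching it, limit read from the data; inconclusive = only one of the two criteria met; inactive = mean below limit and not every replicate reaching it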
# Target sequence (P55789 whole entry, looked up): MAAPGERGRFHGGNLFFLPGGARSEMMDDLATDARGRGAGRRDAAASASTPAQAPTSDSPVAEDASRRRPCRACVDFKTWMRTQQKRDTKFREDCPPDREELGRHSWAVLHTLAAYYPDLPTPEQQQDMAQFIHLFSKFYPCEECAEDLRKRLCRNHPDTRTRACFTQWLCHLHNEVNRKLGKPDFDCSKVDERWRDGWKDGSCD
# Arr AP2 block: inhibitors of human beta-arrestin and AP2 interaction; FITC-arrestin peptide / GST-AP2 beads, flow cytometry; AP2 beta2 appendage carries R879A mutation; inhibition, % at 10 µM; hit rate 0.31% among 340,000; AID 504490;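 active = inhibition above a set limit, near 3 SD of compounds lacking own fluorescence, cut at about 54% in these data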;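 note: plate controls were DMSO wells for no effect and 5 µM unlabelled arrestin peptide for full effect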
#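 System: GST-AP2 R879A glutathione beads | Also added: FITC-arrestin peptide, 50 nM | Times: 12 min plus 1 h, RT | Signal: Bead flow cytometry, FITC channel | Buffer or medium: PBS with 0.05% Tween 20 and 0.1% BSA | Read-out basis: Percent drop in bead-associated FITC signal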
# Numbers without * were called inactive; i = inactive; ? = inconclusive; / = no result shown. Shown are actives, neighbours in structure and some others; about 4.6% of the full set was active somewhere.
SMILES,NALP3 yeast inh,NALP1 inh,DSG3 Ab inh,PolyA inh,ALR H2O2 inh,Arr AP2 block
Cc1nc2c(=O)n(C)c(=O)n(C)c2nc1Cl,/,93.9*,98.1,-13.1,22.9,1.7
CCCCNCCOCCOc1ccc(Cl)cc1Br,25.0,51.7*,94.2,-16.4,-7.0,-12.7
COc1ccc(N=Nc2ccc(CO)cc2)cc1,-2.1,/,114.3,10.2,-10.8,7.0
CC1CCC2C(=O)N(c3ccc(C(=O)Oc4cccc5cccnc45)cc3)C(=O)C2C1 (stereo not given),17.1,70.9*,104.0,3.2,-32.2,34.7
Cc1ccc(C2=NC(C)(C)N=C2SCC(=O)Nc2ccc(Cl)cc2)cc1,24.4,8.7,102.2,-16.8,/,13.5
Cc1cnc(SCCc2ccncc2)nc1C,20.3,32.4,/,16.5,98.6*,/
C=CCOc1ccc2c(OC)c3ccoc3nc2c1OC,24.6,2.9,/,-12.2,/,-9.8
Cc1cccc(N2CCN(C(=O)CCNS(=O)(=O)c3cccs3)CC2C)c1 (stereo not given),13.5,-5.8,111.9,-16.6,92.5*,15.7
C(=C\c1ccco1)/c1nc2ccccc2[nH]1,12.5,11.2,83.8,5.4,97.9*,7.1
O=C(N/N=C/c1sc(N2CCCCC2)nc1-c1cccs1)C1CC1,11.9,31.2*,109.8,11.5,38.5,0.8
Oc1ccc(CN2CCC(Cc3ccccc3)CC2)c2cccnc12,11.9,31.0*,/,-29.5,/,/
CC(OC(=O)Cc1cccc(C(F)(F)F)c1)C(=O)Nc1ccc(Cl)cn1 (stereo not given),32.9,23.5,97.5,-11.5,2.1,50.4
CCNC(=O)[C@@H]1CCCN1C(=O)[C@H](CCCN=C(N)N)NC(=O)[C@H](CC(C)C)NC(=O)[C@@H](CC(C)C)NC(=O)[C@H](Cc1ccc(O)cc1)NC(=O)[C@H](CO)NC(=O)[C@H](Cc1c[nH]c2ccccc12)NC(=O)[C@H](Cc1cnc[nH]1)NC(=O)[C@@H]1CCC(=O)N1,/,/,/,-14.2,/,/
COc1cccc(-c2nc(CS(=O)(=O)CC(=O)Nc3c(C)cccc3C)c(C)o2)c1,-3.2,10.8,82.3,7.3,11.1,10.2
COc1cccc(C2NC(c3cccc(OC)c3O)C(C)C(=O)C2C)c1O (stereo not given),13.2,10.4,108.9,6.8,87.5*,13.2
O=C(NC(=S)Nc1ccccc1O)c1cccnc1,19.8,10.4,118.7,2.7,27.5,9.1
O=C(O)CSc1c(-c2ccccc2)[nH]c2ccccc12,-6.9,-2.4,88.0,-10.7,97.5*,2.4
Cc1nc(N)sc1N=Nc1ccc(F)cc1,41.1,31.9,99.9,-0.7,98.3*,18.9
CNS(=O)(=O)c1cccc(C(=O)NCC2(N3CCOCC3)CCCCC2)c1,13.2,15.3,107.4,4.6,-2.8,-10.4
Cc1oc(-c2ccc(Cl)cc2)nc1CN1CCC(C(=O)NCc2cccnc2)CC1,7.5,15.5,101.5,4.4,-5.0,29.9
Cc1csc(NC(=O)C(NS(=O)(=O)c2ccc(Br)s2)c2ccccc2)n1 (stereo not given),19.4,6.1,85.7*,-17.5,-6.4,8.6
O=C(CSc1nnc(CNC(=O)c2ccco2)o1)Nc1ccc(Br)cc1,8.8,7.8,99.2,3.0,99.0*,-7.6
COC(=O)c1ccccc1S(=O)(=O)NNC(=O)Nc1ccccc1,12.7,-4.3,89.5,-1.1,/,23.4
O=C(Nc1ccc(S(=O)(=O)Nc2ncccn2)cc1)c1ccc(S(=O)(=O)N2CCCC2)cc1,14.1,6.0,110.9,1.5,96.1*,5.2
O=C(N/N=C/c1cccc(F)c1)c1ccc(Cl)cc1,29.2,9.9,101.5,13.9,3.8,9.9
SMILES,NALP3 yeast inh,NALP1 inh,DSG3 Ab inh,PolyA inh,ALR H2O2 inh,Arr AP2 block
COc1ccc(C(=O)c2sc3nc(-c4ccc(OC)cc4)ccc3c2N)cc1,4.4,30.8,26.3*,2.7,3.7,46.3
COc1cccc(C(C(=O)NCc2ccccc2)N(C(=O)c2csnn2)C2CC2)c1 (stereo not given),17.7,-12.0,102.0,17.2,-1.2,-9.4
COc1ccccc1-n1c(SCC(=O)Nc2cccc3ccccc23)nc(O)cc1=O,-4.7,12.0,102.2,6.3,97.9*,3.1
COc1ccc(C=NNC(=O)c2cc(C)oc2C)cc1O,3.6,/,122.3,/,98.9*,17.5
COc1ccc(CNC(=O)CS(=O)(=O)Cc2nc(-c3cccc(OC)c3)oc2C)cc1,17.3,7.1,95.0,5.3,90.5*,22.1
CN(CCOc1ccccc1)CC(=O)Nc1ccc(S(=O)(=O)N2CCCC2)cc1,-3.1,2.2,90.2,31.0,-4.2,-10.0
O=C1NC(c2ccccc2)N=C2Oc3ccccc3C=C12 (stereo not given),/,/,97.6,/,/,29.6
Oc1ccc(NC(=S)Nc2ccccc2)cc1,22.2,-9.9,103.3,1.6,98.8*,11.7
CCCCn1c(SCC(=O)c2c(N)n(C3CC3)c(=O)[nH]c2=O)nc2cc(S(N)(=O)=O)ccc21,15.0,/,100.7,/,/,5.7
Cc1ccc(CSC2=NCCN2S(=O)(=O)c2ccc(C)cc2)cc1,/,/,107.3,/,/,/
COc1cc(N=Nc2c(C)n(C)n(-c3ccccc3)c2=O)ccc1N,12.4,24.0,/,-16.8,98.5*,13.6
CCOC(=O)N/N=C/c1ccc(N2CCOCC2)s1,8.3,7.4,103.4,16.0,98.6*,-6.5
COc1ccc(N(C)C(=O)c2cn(C)c(=O)c3cc(OC)c(OC)cc23)cc1,15.4,-0.6,95.9,8.2,-18.4,-14.0
COc1cc(/C(C)=N/N2CCN(c3ccccc3OC)CC2)ccc1O,8.4,5.9,123.5,-10.3,98.9*,-8.4
Cc1cc(NS(=O)(=O)c2ccc(NC(=O)c3ccc(Cl)nc3)cc2)nc(C)n1,/,/,112.7,/,/,/
Cc1cccc(NC(=S)N(C)C)c1C,16.0,23.1,98.1,-2.6,-4.5,-3.5
COC1(OC)N=C(N)C2(C#N)C(c3ccc(F)cc3)C12C#N (stereo not given),11.1,/,107.6,0.8,-2.6,13.9
O=C1CC(N2CCCCCC2)C(=O)N1c1ccc2c(c1)OCO2 (stereo not given),17.5,28.7,99.0,-1.3,3.0,-0.6
O=S(=O)(c1ccc(Br)cc1)N1CCn2c(nc3ccccc32)C1,-3.7,30.3,82.9,6.7,/,4.4
CC(CCc1ccc(O)cc1)NCCc1ccc(O)c(O)c1 (stereo not given),13.8,/,96.7,1.7,99.1*,39.8
CCN(C[C@H]1N[C@@](CC)(C(=O)OC)[C@H]2C(=O)N(C)C(=O)[C@@H]12)C(=O)Nc1ccc(C)cc1,4.1,/,101.7,/,/,-6.1
O=C(O)CSc1c(-c2cccs2)[nH]c2ccccc12,8.0,28.6,100.5,-5.4,99.0*,/
CCn1cc(C2=NOC(C(=O)Nc3cc(OC)c(Cl)cc3OC)C2)c(C)n1 (stereo not given),15.5,32.9*,112.5,2.2,-5.2,0.9
S=c1[nH]nc(-c2c[nH]c3ccccc23)o1,14.2,5.2,90.1,-25.6,97.9*,-3.3
CN(C)C(=S)Nc1ccc(N2CCOCC2)cc1,2.5,7.9,/,13.2,99.0*,28.1

# Screening data: PubChem, several laboratories
